Data reported in ChEMBL document CHEMBL1154236, “Monoterpenes from Paeonia albiflora and their inhibitory activity on nitric oxide production by lipopolysaccharide-activated microglia” (J Nat Prod, 2009).
pIC50: −log10 of the molar value.

Legend:
N9 [1] = assay: Antiinflammatory activity against mouse N9 cells assessed as LPS-induced nitric oxide production at 30 uM after 48 hrs by Griess reaction relative to control; conditions: N9, 48 h
N9 [2] = assay: Antiinflammatory activity against mouse N9 cells assessed as LPS-induced nitric oxide production at 3 uM after 48 hrs by Griess reaction relative to control; conditions: N9, 48 h
N9 [3] = assay: Antiinflammatory activity against mouse N9 cells assessed as LPS-induced nitric oxide production at 10 uM after 48 hrs by Griess reaction relative to control; conditions: N9, 48 h
N9 [4] = assay: Antiinflammatory activity against mouse N9 cells assessed as LPS-induced nitric oxide production at 1 uM after 48 hrs by Griess reaction relative to control; conditions: N9, 48 h
N9 [5] = assay: Cytotoxicity against LPS-stimulated mouse N9 cells at 1 to 30 uM after 48 hrs by MTT assay; type: cell-based; conditions: n9, 48 h
Outline: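 N9 microglia seeded at 5 × 10^4 cells/well and exposed to compounds with LPS (1 µg/mL) for 48 h. MTT 0.25 mg/mL then added for 3 h at 37 °C. Formazan dissolved in DMSO and absorbance read at 490 nm.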

N9 [6] = assay: Antiinflammatory activity against mouse N9 cells assessed as inhibition of LPS-induced nitric oxide production after 48 hrs by Griess reaction relative to control; conditions: N9, 48 h
N9 [7] = assay: Antiinflammatory activity against mouse N9 cells assessed as inhibition of LPS-induced nitric oxide production after 48 hrs by Griess reaction relative to control; type: functional, cell-based; conditions: Homo sapiens, N9, 48 h
Outline: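 Murine N9 microglia (IMDM, 5% heat-inactivated FBS, 2 mM L-glutamine, 5 × 10^-5 M 2-mercaptoethanol), 1 × 10^5 cells/well, precultured 24 h at 37 °C, 5% CO2. Then LPS 1 µg/mL plus compound (DMSO stock diluted in PBS pH 7.4, DMSO ≤0.1%) for 48 h. Supernatant nitrite read by Griess reagent, 15 min room temperature, A540. Expressed as % of LPS-only response. IC50 from linear/nonlinear regression, n = 3. Curcumin positive control.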

| pIC50 (N9 [6]) | pIC50 (N9 [7]) | Compound | NO production (% of LPS control) at 30 µM (N9 [1]) [%] | NO production (% of LPS control) at 3 µM (N9 [2]) [%] | NO production (% of LPS control) at 10 µM (N9 [3]) [%] | NO production (% of LPS control) at 1 µM (N9 [4]) [%] | Activity (N9 [5]) |
| --- | --- | --- | --- | --- | --- | --- | --- |
| 4.87 |  | COc1cc(/C=C/C(=O)CC(=O)/C=C/c2ccc(O)c(OC)c2)ccc1O [CURCUMIN] | 35.2 | 75.6 | 56.1 | 86.6 |  |
| 4.19 |  | C[C@]12CC(=O)[C@H]3C[C@]1(O[C@@H]1O[C@H](CO)[C@@H](O)[C@H](O)[C@H]1O)[C@]3(COC(=O)c1ccccc1)[C@@H](OC[C@H]1O[C@@H](O[C@@]34C[C@H]5[C@@]3(COC(=O)c3ccccc3)[C@H]3O[C@]5(O)C[C@]4(C)O3)[C@H](O)[C@@H](O)[C@@H]1O)O2 [PAEONIDANIN E] | 69.2 | 102 | 88.8 | 102 |  |
| < 4.00 |  | C[C@]12C[C@@H](O)[C@H]3C[C@]1(O[C@@H]1O[C@H](COC(=O)c4ccccc4)[C@@H](O)[C@H](O)[C@H]1O)[C@]3(COC(=O)c1ccccc1)C(=O)O2 [PAEONIVAYIN] | 82.6 | 88.3 | 82 | 86.7 |  |
| 4.89 |  | C[C@@]12C[C@@]3(O)O[C@@H](O1)[C@]1(COC(=O)c4ccc(O)cc4)[C@@H]3C[C@]12O[C@@H]1O[C@H](COC(=O)c2ccccc2)[C@@H](O)[C@H](O)[C@H]1O [MUDANPIOSIDE C] | 38.5 | 66.7 | 57.5 | 71.8 |  |
| < 4.00 |  | COc1cc(COC[C@H]2O[C@@H](O[C@@]34C[C@H]5[C@@]3(COC(=O)c3ccccc3)[C@H]3O[C@]5(O)C[C@]4(C)O3)[C@H](O)[C@@H](O)[C@@H]2O)ccc1O | 90.1 | 106 | 99.8 | 107 |  |

More lines, now with the values behind:

| Compound | pIC50 (N9 [6]) | pIC50 (N9 [7]) | NO production (% of LPS control) at 30 µM (N9 [1]) [%] | NO production (% of LPS control) at 3 µM (N9 [2]) [%] | NO production (% of LPS control) at 10 µM (N9 [3]) [%] | NO production (% of LPS control) at 1 µM (N9 [4]) [%] | Activity (N9 [5]) |
| --- | --- | --- | --- | --- | --- | --- | --- |
| CO[C@H]1O[C@@]2(C)CC(=O)[C@H]3C[C@]2(O[C@@H]2O[C@H](CO[C@H]4O[C@@]5(C)CC(=O)[C@H]6C[C@]5(O[C@@H]5O[C@H](CO)[C@@H](O)[C@H](O)[C@H]5O)[C@]46COC(=O)c4ccccc4)[C@@H](O)[C@H](O)[C@H]2O)[C@]13COC(=O)c1ccccc1 [PAEONIDANIN D] |  |  | 77.1 | 96.6 | 83.5 | 112 | Toxic |
| C[C@@]12CC(=O)[C@H]3C[C@]1(O)O[C@H](O2)[C@@H]3COC(=O)c1ccccc1 [PAEONIFLORIGENONE] |  |  | 26.7 | 71.9 | 24.5 | 92.6 | Toxic |
| C[C@@]12C[C@@]3(O)O[C@@H](O1)[C@]1(COC(=O)c4ccccc4)[C@@H]3C[C@]12O[C@@H]1O[C@H](COC(=O)c2ccccc2)[C@@H](O)[C@H](O)[C@H]1O [BENZOYLPAEONIFLORIN] |  |  | 68.6 | 81.4 | 79.5 | 86.3 | Toxic |
| CO[C@]12C[C@]3(C)O[C@H](O1)[C@]1(COC(=O)c4ccccc4)[C@@H]2C[C@]13O[C@@H]1O[C@H](CO)[C@@H](O)[C@H](O)[C@H]1O | < 4.00 |  | 90.4 | 109 | 107 | 111 |  |
| CO[C@]12C[C@]3(C)O[C@H](O1)[C@]1(COC(=O)c4ccccc4)[C@@H]2C[C@]13O[C@@H]1O[C@H](COC(=O)c2cc(O)c(O)c(O)c2)[C@@H](O)[C@H](O)[C@H]1O | < 4.00 |  | 102 | 113 | 108 | 80.8 |  |
| C[C@@]12C[C@@]3(O)O[C@@H](O1)[C@]1(COC(=O)c4ccccc4)[C@@H]3C[C@]12O[C@@H]1O[C@H](COC(=O)c2cc(O)c(O)c(O)c2)[C@@H](O)[C@H](O)[C@H]1O [GALLOYLPAEONIFLORIN] |  |  | 69.5 | 84.4 | 62.1 | 82.1 | Toxic |
| CO[C@]12C[C@]3(C)O[C@H](O1)[C@]1(CO)[C@@H]2C[C@]13O[C@@H]1O[C@H](CO)[C@@H](O)[C@H](O)[C@H]1O | < 4.00 |  | 78.9 | 104 | 97.4 | 101 |  |
| COC1O[C@@]2(C)CC(=O)[C@@H]3C[C@]2(O[C@@H]2O[C@H](CO)[C@@H](O)[C@H](O)[C@H]2O)[C@@]13COC(=O)c1ccccc1 (stereo partly specified) |  | < 4.00 |  |  |  |  |  |
| CO[C@@H]1C[C@]2(C)OC(=O)[C@]3(COC(=O)c4ccccc4)[C@@H]1C[C@@]23O[C@@H]1O[C@H](CO)[C@@H](O)[C@H](O)[C@H]1O | < 4.00 |  | 102 | 91.6 | 95.5 | 91.5 |  |
